Shown are actives, neighbours in structure and some others; about 4.2% of the full set was active somewhere.
ANO1 activ: TMEM16A chloride channel activators or potentiators, primary screen, cell-based, HTS. Anoctamin-1 (Mus musculus), Q8BHY3. actives 0.3% (n = 340,000). HEK293 TMEM16A/YFP-H148Q/I152L, iodide quench fluorescence; stronger effect = lower value. AID 623877, 2012. B-score at 10 µM;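 active = fluorescence-ratio B-score plate-corrected deviation score at least 3 library SD below zero, with starting fluorescence score within 5 deviations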;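 note: channel opened by trigger with iodide after compound preincubation; score built on the fluorescence ratio of max minus min over baseline; more negative score means more quench and so TMEM16A activation or potentiation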
Target sequence (Q8BHY3 whole entry, looked up): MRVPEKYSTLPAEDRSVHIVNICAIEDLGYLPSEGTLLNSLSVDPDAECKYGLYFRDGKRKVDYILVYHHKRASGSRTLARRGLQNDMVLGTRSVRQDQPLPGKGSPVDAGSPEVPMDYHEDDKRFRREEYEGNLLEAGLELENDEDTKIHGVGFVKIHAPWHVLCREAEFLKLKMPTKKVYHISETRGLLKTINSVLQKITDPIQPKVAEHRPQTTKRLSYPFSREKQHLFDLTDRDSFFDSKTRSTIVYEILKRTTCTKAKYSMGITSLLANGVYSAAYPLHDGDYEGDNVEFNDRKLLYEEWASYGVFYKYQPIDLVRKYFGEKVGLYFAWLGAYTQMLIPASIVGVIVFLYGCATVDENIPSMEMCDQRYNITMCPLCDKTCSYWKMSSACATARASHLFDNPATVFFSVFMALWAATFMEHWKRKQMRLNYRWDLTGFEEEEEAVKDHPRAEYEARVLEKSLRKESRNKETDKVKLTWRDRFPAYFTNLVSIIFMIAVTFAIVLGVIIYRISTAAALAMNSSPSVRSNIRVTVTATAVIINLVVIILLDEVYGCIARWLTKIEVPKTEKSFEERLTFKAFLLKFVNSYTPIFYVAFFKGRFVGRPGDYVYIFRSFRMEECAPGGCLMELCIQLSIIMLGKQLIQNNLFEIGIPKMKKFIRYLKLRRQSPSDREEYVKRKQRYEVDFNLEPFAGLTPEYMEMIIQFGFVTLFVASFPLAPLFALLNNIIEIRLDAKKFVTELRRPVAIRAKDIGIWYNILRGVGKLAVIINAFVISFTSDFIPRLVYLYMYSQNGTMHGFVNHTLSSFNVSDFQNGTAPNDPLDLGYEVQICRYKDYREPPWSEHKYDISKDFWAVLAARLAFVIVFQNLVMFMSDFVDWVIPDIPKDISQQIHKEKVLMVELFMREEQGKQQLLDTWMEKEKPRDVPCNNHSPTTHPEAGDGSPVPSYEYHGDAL
Hep lipid drop: inhibitors of hepatocyte lipid droplet formation, primary screen, imaging, high-throughput imaging, BODIPY stain. AML12 mouse hepatocytes, oleate lipid droplets. inhibition, % at 6.5 µM. actives 0.4% (n = 240,000). AID 1656, 2009;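 active = lipid droplet intensity inhibited by at least 50%, with more than 500 cells counted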
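Test system: AML12 hepatocytes (mouse); reagent: oleate loading, 100 µM; dosing: one dose, 6.5 µM compound; incubation: overnight exposure; signal: fluorescence imaging, 20x objective, two fields per well; read-out basis: % inhibition of corrected integrated BODIPY droplet signal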
CHOP inhibitor: inhibitors of CHOP promoter induction, primary screen, cell-based, unfolded protein response, luciferase reporter; CHO-K1 CHOP-promoter luciferase, tunicamycin-induced, 15-18 h; inhibition, % at 10 µM; actives 3.8% (n = 220,000);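 active = compounds that reduced the stress-induced luciferase reporter signal by more than about 70% of percent inhibition, limit read from the data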;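 note: 0% = tunicamycin plus vehicle and 100% = wells without tunicamycin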
UPR XBP1 act: activators of adaptive XBP1 UPR arm, primary screen, cell-based, CHO-XBP1 luciferase reporter, luminescence, uHTS; IRE1-XBP1 UPR activation; percent of tunicamycin response, DMSO as zero; activation, % at 20 µM; actives 0.33% (n = 330,000); AID 463104, 2010;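 active = versus positive control, 20 µM dose yields 30% or more activation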;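 note: 100% = tunicamycin at 10 µg/mL and 0% = DMSO only wells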
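incubation = overnight seeding at 37 °C, 6 h compound treatment at 37 °C | assay system = CHO-XBP1 cells stably carrying IRE1-XBP1-driven luciferase reporter | input = 1000 cells per well | detection = luciferase luminescence | dosing = single point, 20 µM final compound, 1% DMSO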
UPR CHOP act: activators of apoptotic CHOP UPR arm, primary screen, cell-based, CHO-CHOP luciferase reporter, luminescence, uHTS | actives 0.34% (n = 330,000) | activation, % at 10 µM | AID 449763, 2010 | UPR activation; percent of tunicamycin response over DMSO baseline;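 active = at 10 µM dose, activation of 40% or more, normalized to positive control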;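 note: 100% = tunicamycin at 10 µg/mL and 0% = DMSO alone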
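System: CHO CHOP reporter cells. Amount: 500 cells per well. Buffer or medium: F12 medium, 10% FBS. Compound dosing: one dose, 10 µM in 0.5% DMSO. Incubation: 6 h compound exposure at 37 °C after overnight seeding. Technique: Steady-Glo luciferase luminescence. Benchmarks: tunicamycin and DMSO controls.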
TMEM16A inh: TMEM16A chloride channel inhibitors, primary screen, cell-based, HTS. Anoctamin-1 (Mus musculus), Q8BHY3. HEK293 TMEM16A/YFP iodide influx fluorescence, ionomycin. normalized B-score (activity score, 25-100; higher = stronger inhibition) at 10 µM. actives 1.2% (n = 310,000);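 active = ratio plate-corrected score three or more library SD toward inhibition, starting fluorescence score within five deviations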;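 note: score derived from kinetic fluorescence span divided by baseline fluorescence per well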
* hit, by the source's call; i = inactive; . = not tested or not shown.

SMILES	ANO1 activ	Hep lipid drop	CHOP inhibitor	UPR XBP1 act	UPR CHOP act	TMEM16A inh
CCSc1nnc(NC(=O)C(CC)(C(F)(F)F)C(F)(F)F)s1	i	7	21	-8	-2	100*
COc1cc(CNCCc2ccc(S(N)(=O)=O)cc2)ccc1OCC(=O)N1CCCCC1	i	3	3	1	0	i
Cc1ccc(Cl)cc1N1CCN(S(C)(=O)=O)CC1	i	-8	-14	-5	-2	i
COc1ccc(O)c(C(=O)c2cnc3c(c2)CN(C)C(=O)N3)c1	i	-2	7	0	0	i
COCCN(C(=O)Cc1cccs1)C(C(=O)NCc1ccc(OC)cc1)c1ccc(C(C)C)cc1 (stereo not given)	i	-3	94*	-2	0	i
CCOC(=O)CC(NS(=O)(=O)c1ccc(NC(C)=O)cc1)c1ccc(OCC)cc1 (stereo not given)	i	9	15	-4	0	25*
CC(C(=O)N(C1CC1)C1(C(=O)Nc2ccccc2)CCCC1)N1C(=O)c2ccccc2C1=O (stereo not given)	i	.	74*	-4	-2	i
COc1ccccc1N(CC(=O)N1CCN(c2ccc(F)cc2)CC1)S(=O)(=O)c1ccc(C)cc1	i	-7	.	-3	1	i
Cc1ccc(C2(C)NC(=O)N(CC(=O)N3CCN(C(=O)c4cccs4)CC3)C2=O)cc1 (stereo not given)	i	.	.	-2	-1	.
CN(c1cccc(NC(=O)c2ccc(N(C)S(=O)(=O)c3ccccc3)cc2)c1)S(C)(=O)=O	i	-2	43	0	1	100*
CCCCNC(=O)Oc1cc(CCl)on1	.	0	10	-1	2	i
Cc1cc(C)c2cc(CN(Cc3nnnn3C3CCCCC3)CC3CCCO3)c(=O)[nH]c2c1 (stereo not given)	i	-10	71*	-2	-1	i
Cc1nc2ccc(NS(=O)(=O)c3ccc(Br)cc3)cc2s1	i	.	.	-1	-1	.
COCCNc1nc2sc3c(c2c(=O)n1Cc1ccco1)CCCCC3	i	-26	20	3	5	i
COC(=O)c1cc(Cl)c(NC(=O)c2ccc(C(C)(C)C)cc2)cc1OC	i	-6	89*	-2	1	i
CCCCCCc1cc2cc(S(=O)(=O)c3ccc(C)cc3)c(=O)oc2cc1O	i	-32	86*	-4	3	i
Cc1ccc(OCCC(=O)OCC(=O)Nc2ccc(Cl)cn2)cc1	i	.	74*	-2	1	i
O=C1NC(Cc2ccccc2)c2nc3ccc(Br)cc3c(=O)n2-c2cc(Cl)ccc21 (stereo not given)	.	.	.	3	1	.
COc1cccc(CNC(=O)CCNC(=O)C2CCN(S(=O)(=O)c3ccc(F)cc3)CC2)c1	i	42	.	-3	0	i
CCCNC(=O)c1ccccc1NC(=O)COc1cccc2c1OC(C)(C)C2	i	.	.	1	-1	i
CSc1nc(N)nc2c1ncn2Cc1ccccc1	i	.	.	.	.	.
Cc1ccc(-n2[nH]c(C)c(C=Nc3ccc4[nH]c(=O)[nH]c4c3)c2=O)cc1C	i	.	81*	-1	2	i
C/C(=C\C(=O)c1ccc(Br)cc1)NCc1ccc2c(c1)OCO2	i	.	6	4	0	100*
O=C1OC[C@H]2CCCN2C(=O)[C@@H](CC(=O)N(CCO)Cc2ccccc2)C/C=C\C[C@@H]1Cc1ccc(F)cc1	i	.	.	-1	0	.
CS(=O)(=O)c1sc(C#N)c2c1C(=O)CC(c1ccccc1)C2 (stereo not given)	-11*	-1	107*	-11	-11	i
SMILES	ANO1 activ	Hep lipid drop	CHOP inhibitor	UPR XBP1 act	UPR CHOP act	TMEM16A inh
O=C(N/N=C/c1cc(Cl)ccc1O)c1ccncc1	i	-36	72*	-1	0	i
CCOc1ccc(C(=O)N[C@H](C(=O)Nc2cccc(S(=O)(=O)N3CCOCC3)c2)C(C)C)cc1	i	.	.	17	1	.
NC(=O)c1ccc(C(F)(F)F)n(Cc2cccc(Cl)c2)c1=O	i	.	72*	1	0	i
O=C(c1ccc(C23CC4CC(CC(C4)C2)C3)o1)N1CCOCC1	i	-2	77*	-2	0	i
CSc1ccc(/C=C/C(=O)Nc2ccccc2)cc1	i	-4	84*	-4	-3	i
NC(=S)N/N=C1/CCSc2ccc3ccccc3c21	i	0	75*	-1	-1	i
O=C(Nc1cccc(Br)c1)c1ccc(CN2CCc3ccccc3C2)cc1	i	17	.	3	2	25*
CCN(CC(=O)Nc1ccccc1OC)C(=O)c1cc(S(=O)(=O)N2CCCCCC2)ccc1OC	i	.	.	-1	1	i
CCCCc1ccc(NC2=NCC(=O)N2CCc2ccccc2)cc1	i	0	95*	-3	-3	i
CCOc1cc(/C=N/NC(=O)COc2ccc(Cl)cc2)ccc1OS(=O)(=O)c1ccccc1	i	-27	81*	2	2	i
CCOC(=O)C(CN1CCCC1)c1ccccc1 (stereo not given)	i	.	.	1	-2	i
CCOC(=O)c1ccc(NC(=O)CN(C)S(=O)(=O)c2ccc(Br)s2)cc1	i	12	77*	-1	-1	i
COc1ccc(-c2noc(CCC(=O)NCCc3ccccc3)n2)cc1	i	13	.	-1	2	i

High-throughput results (PubChem)
